Data on 15 compounds can be found in ChEMBL document CHEMBL1154721, “Synthesis, antitumor activity and molecular docking study of novel sulfonamide-Schiff's bases, thiazolidinones, benzothiazinones and their C-nucleoside derivatives” (Eur J Med Chem, 2010).

In brackets after ≈: the same amount, converted by molar mass.

Assay [1] is described as follows: Inhibition of PTK.
A further assay concerns HeLa. Put plainly: Cytotoxicity against human HeLa cells after 48 hrs by SRB assay. It is filed as functional, cell-based. An outline of the steps:
(§1)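 Cells were seeded and left 24 h to attach before dosing, then exposed to test compound at […], in triplicate wells per dose. Incubation was 48 h at 37 °C under 5% CO2. Cells were then fixed, washed and stained with sulforhodamine B, excess dye was removed with acetic acid, bound dye was recovered in Tris-EDTA buffer, and colour intensity was read on an ELISA reader.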

A further assay has as its system MCF7. Description: Cytotoxicity against human MCF7 cells after 48 hrs by SRB assay. It is filed as functional, cell-based. An outline of the steps: as §1

On to `COc1ccc(C2Sc3ccccc3C(=O)N2c2ccc(S(=O)(=O)Nc3ccccn3)cc2)c(O)c1` (stereo unspecified), for which, in assay [1], affinity was put at a Ki of 4720 nM.

The compound `O=C1c2ccccc2SC(c2c[nH]c3ccccc23)N1c1ccc(S(=O)(=O)Nc2ccccn2)cc1` (stereo unspecified) returned a Ki in assay [1] of 553 nM.

In assay [1], `COc1ccc(C2SCC(=O)N2c2ccc(S(=O)(=O)Nc3ccccn3)cc2)cc1` (stereo unspecified) returned a Ki of 705 nM.

In assay [1], `COc1ccc(C2Sc3ccccc3C(=O)N2c2ccc(S(=O)(=O)Nc3ccccn3)cc2)cc1OC` (stereo unspecified) came in with an inhibition constant (Ki) of 2510 nM.

`COc1cc(/C=N/c2ccc(S(=O)(=O)Nc3ccccn3)cc2)cc(OC)c1OC` registered a Ki in assay [1] of 526 nM.

Compound `COc1ccc(/C=N/c2ccc(S(=O)(=O)Nc3ccccn3)cc2)c(O)c1` registered a Ki in assay [1] of 258 nM.

As for `COc1cc(C2SCC(=O)N2c2ccc(S(=O)(=O)Nc3ccccn3)cc2)cc(OC)c1OC` (stereo unspecified), in assay [1], the inhibitory constant (Ki) was determined as 5320 nM.

`COc1cc(C2Sc3ccccc3C(=O)N2c2ccc(S(=O)(=O)Nc3ccccn3)cc2)cc(OC)c1OC` (stereo unspecified) gave a Ki in assay [1] of 48700 nM.

In assay [1], `O=S(=O)(Nc1ccccn1)c1ccc(/N=C/[C@H](O)[C@H](O)[C@@H](O)[C@@H](O)CO)cc1` registered an inhibitory constant (Ki) of 331 nM.

Compound `COc1ccc(C2SCC(=O)N2c2ccc(S(=O)(=O)Nc3ccccn3)cc2)c(O)c1` (stereo unspecified) showed an inhibition constant Ki in assay [1] of 15400 nM.

In assay [1], `O=C1CSC([C@H](O)[C@H](O)[C@@H](O)[C@@H](O)CO)N1c1ccc(S(=O)(=O)Nc2ccccn2)cc1` (stereo partly specified) gave a Ki of 2350 nM.

The compound `COc1ccc(/C=N/c2ccc(S(=O)(=O)Nc3ccccn3)cc2)cc1OC` returned an inhibitory constant (Ki) in assay [1] of 258 nM.

Regarding `COc1ccc(C2SCC(=O)N2c2ccc(S(=O)(=O)Nc3ccccn3)cc2)cc1OC` (stereo unspecified), the Ki in assay [1] was determined as 1050 nM.

As to `O=c1[nH]cc(F)c(=O)[nH]1` [FLUOROURACIL], the IC50 in the assay with HeLa worked out at 1.01 µg/mL (≈ 7.76 µM); with MCF7, 0.67 µg/mL (≈ 5.15 µM).

Regarding `Nc1ccc(S(=O)(=O)Nc2ccccn2)cc1` [SULFAPYRIDINE], the affinity in assay [1] corresponds to a Ki of 3590 nM.
